Here are results for two compounds from paper PMC12750163 (Acta Pharmaceutica Sinica. B, 2025).

One data set concerns A549 cells. In words: PD-L1 and EVs in A549 cells treated with GW4869. The data set is classed as cell-based, human. Particulars: 10 μmol/L. The method in brief: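 A549 or LSD1-knockout A549 cells (lentiviral editing, antibiotic selection, PCR/sequencing check, single-cell cloning) are treated ± 10 μmol/L GW4869. Conditioned medium is spun 3000 × g, 10 min, 4 °C. EVs are precipitated with an equal volume of isolation reagent at 4 °C, pelleted 10,000 × g, 60 min, 4 °C, and PBS-washed. Characterisation by TEM/NTA. PD-L1, ALIX, TSG101 and CD9 are detected by western blot from equal cell numbers.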

A further data set relates to LLC tumor-bearing mice. In words: In vivo biodistribution. Set-up: species or system mouse. Particulars: i.v., over time. The method in brief: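 Cy5.5-loaded liposomes stand in for drug and anti-PD1. Free Cy5.5 or Cy5.5-nanoparticles (3 mg/kg Cy5.5 equivalent) are injected via the tail vein into LLC tumour-bearing nude mice. Mice are imaged under anaesthesia at 2, 4, 6, 8, 12 and 24 h (λex/λem 680/704 nm). Mean tumour ROI fluorescence is quantified. Organs and tumours are imaged ex vivo at 24 h.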

As to `O=C(/C=C/c1ccc(/C=C/C(=O)Nc2ccc(C3=NCCN3)cc2)cc1)Nc1ccc(C2=NCCN2)cc1` [GW4869], in the data set on A549 cells (A549 cells), the “levels of EVs and EVs-PD-L1” value is given as “reduced”; the “membrane PD-L1 and total PD-L1” value was “significant accumulation”. Besides, the “membrane PD-L1” value in the data set on A549 cells (LSD1-knockout A549 cells) was “induced the accumulation”.
Take Cy5.5: the “accumulation at the tumor site compared with Cy5.5-FPNs” value in the data set with LLC tumor-bearing mice is “much lower”.
